Consider 18 compounds from ChEMBL document CHEMBL4819036, “Hepatoprotective Glucosyloxybenzyl 2-Hydroxy-2-isobutylsuccinates from Pleione yunnanensis” (2021).

Structures are written as SMILES.

In test [1] the test system is L02. Description: Hepatoprotective activity against D-GalN-induced toxicity in human HL-7702 cells assessed as cell survival rate at 10 uM preincubated for 48 hrs followed by D-GalN stimulation for 8 hrs by MTT assay (reference value: 33 %). Type of test: functional. The settings on record: time 56 hrs. The gist of the method:
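Normal human HL-7702 hepatocytes were injured with D-galactosamine at 60 mM, with test compounds at 10 μM. Viability was measured by the MTT method as OD, and survival rate was expressed as a percentage of untreated control cells. Bicyclol at 10 μM served as the positive control. Statistics compared treated cells with the D-GalN model group.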

The test system of test [2] is HepG2. Description: Hepatoprotective activity against APAP-induced toxicity in human HepG2 cells assessed as cell survival rate at 10 uM after 48 hrs by MTT assay (reference value: 23 %). It is filed as functional.

As for `COC(=O)c1cc(OC)c2c(c1-c1c(CO)cc(OC)c3c1OCO3)OCO2` [BICYCLOL], the values for the Activity in test [1] and in test [2] were 47% and 32%, respectively.

`CC(C)C[C@@](O)(CC(=O)OCc1ccc(O[C@@H]2O[C@H](CO)[C@@H](O)[C@H](O)[C@H]2O)cc1)C(=O)OCc1ccc(O[C@@H]2O[C@H](COCc3ccc(O)cc3)[C@@H](O)[C@H](O)[C@H]2O)cc1`: the Activity is listed as 55% in test [1] and 28% in test [2].

As to `CC(C)C[C@](CC(=O)OCc1ccc(O[C@@H]2O[C@H](CO)[C@@H](O)[C@H](O)[C@H]2O)cc1)(O[C@@H]1O[C@H](CO)[C@@H](O)[C@H](O)[C@H]1OC(=O)/C=C\c1ccc(O)cc1)C(=O)OCc1ccc(O[C@@H]2O[C@H](CO)[C@@H](O)[C@H](O)[C@H]2O)cc1`, the Activity was 39% in test [1] and 21% in test [2].

With `COC(=O)C[C@](O)(CC(C)C)C(=O)OCc1ccc(O[C@@H]2O[C@H](CO)[C@@H](O)[C@H](O)[C@H]2O)cc1`, the values for the Activity in test [1] and in test [2] were 64% and 28%, respectively.

`CC(C)C[C@](CC(=O)OCc1ccc(O[C@@H]2O[C@H](CO)[C@@H](O)[C@H](O)[C@H]2O)cc1)(O[C@@H]1O[C@H](CO)[C@@H](O)[C@H](O)[C@H]1O)C(=O)OCc1ccc(O[C@@H]2O[C@H](CO)[C@@H](O)[C@H](O)[C@H]2O)cc1`: the Activity in test [2] is reported as 35%.

For `CC(C)C[C@](CC(=O)OCc1ccc(O[C@@H]2O[C@H](CO)[C@@H](O)[C@H](O)[C@H]2O)cc1)(O[C@@H]1O[C@H](CO)[C@@H](O)[C@H](O)[C@H]1OC(=O)/C=C\c1ccc(O[C@@H]2O[C@H](CO)[C@@H](O)[C@H](O)[C@H]2O)cc1)C(=O)OCc1ccc(O[C@@H]2O[C@H](CO)[C@@H](O)[C@H](O)[C@H]2O)cc1`, the Activity is recorded as 38% in test [1] and 17% in test [2].

Take `CC(C)C[C@@](O)(CC(=O)OCc1ccc(O[C@@H]2O[C@H](CO[C@@H]3O[C@H](CO)[C@@H](O)[C@H](O)[C@H]3O)[C@@H](O)[C@H](O)[C@H]2O)cc1)C(=O)OCc1ccc(O[C@@H]2O[C@H](CO)[C@@H](O)[C@H](O)[C@H]2O)cc1`: the Activity in test [1] worked out at 38%; in test [2], 28%.

Turning to `CC(C)C[C@](CC(=O)OCc1ccc(O[C@@H]2O[C@H](CO)[C@@H](O)[C@H](O)[C@H]2O)cc1)(O[C@@H]1O[C@H](CO)[C@@H](O)[C@H](O)[C@H]1OC(=O)/C=C/c1ccc(O)cc1)C(=O)OCc1ccc(O[C@@H]2O[C@H](CO)[C@@H](O)[C@H](O)[C@H]2O)cc1`, the Activity in test [1] stood at 52%; in test [2], 23%.

Consider `CC(C)C[C@@](O)(CC(=O)OCc1ccc(O[C@@H]2O[C@H](CO)[C@@H](O)[C@H](O)[C@H]2O)cc1)C(=O)OCc1ccc(O[C@@H]2O[C@H](CO[C@@H]3O[C@H](CO)[C@@H](O)[C@H](O)[C@H]3O)[C@@H](O)[C@H](O)[C@H]2O)cc1`, for which the Activity in test [1] came to 36%; in test [2] it was 39%.

On to `CC(=O)OC[C@H]1O[C@@H](O[C@@](CC(=O)OCc2ccc(O[C@@H]3O[C@H](CO)[C@@H](O)[C@H](O)[C@H]3O)cc2)(CC(C)C)C(=O)OCc2ccc(O[C@@H]3O[C@H](CO)[C@@H](O)[C@H](O)[C@H]3O)cc2)[C@H](O)[C@@H](O)[C@@H]1O`, for which the Activity in test [1] is 39%; in test [2], 14%.

Regarding `CC(C)C[C@](CC(=O)O)(O[C@@H]1O[C@H](CO)[C@@H](O)[C@H](O)[C@H]1O)C(=O)OCc1ccc(O[C@@H]2O[C@H](CO)[C@@H](O)[C@H](O)[C@H]2O)cc1`, the Activity in test [2] is given as 27%.

On to `CC(C)C[C@@](O)(CC(=O)OCc1ccc(O[C@@H]2O[C@H](CO)[C@@H](O)[C@H](O)[C@H]2O)cc1)C(=O)OCc1ccc(O[C@@H]2O[C@H](CO)[C@@H](O)[C@H](O)[C@H]2O)cc1`, for which, in test [2], the Activity turned out to be 23%.

For the compound `CC(C)C[C@](O)(C(=O)OCc1ccc(O[C@@H]2O[C@H](CO)[C@@H](O)[C@H](O)[C@H]2O)cc1)[C@H](O)C(=O)OCc1ccc(O[C@@H]2O[C@H](CO)[C@@H](O)[C@H](O)[C@H]2O)cc1`, the Activity in test [2] came to 23%.

With `CC(C)C[C@@](O)(CC(=O)OCc1ccc(O[C@@H]2O[C@H](COCc3ccc(O)cc3)[C@@H](O)[C@H](O)[C@H]2O)cc1)C(=O)OCc1ccc(O[C@@H]2O[C@H](CO)[C@@H](O)[C@H](O)[C@H]2O)cc1`, the Activity in test [1] is given as 60%; in test [2] it was 27%.

Turning to `CC(C)C[C@](CC(=O)OCc1ccc(O[C@@H]2O[C@H](CO)[C@@H](O)[C@H](O)[C@H]2O)cc1)(O[C@@H]1O[C@H](CO)[C@@H](O)[C@H](O)[C@H]1OC(=O)/C=C/c1ccc(O[C@@H]2O[C@H](CO)[C@@H](O)[C@H](O)[C@H]2O)cc1)C(=O)OCc1ccc(O[C@@H]2O[C@H](CO)[C@@H](O)[C@H](O)[C@H]2O)cc1`, the Activity was 43% in test [1] and 25% in test [2].

Take `CC(C)C[C@](CC(=O)OCc1ccc(O[C@@H]2O[C@H](COCc3ccc(O)cc3)[C@@H](O)[C@H](O)[C@H]2O)cc1)(O[C@@H]1O[C@H](CO)[C@@H](O)[C@H](O)[C@H]1O)C(=O)OCc1ccc(O[C@@H]2O[C@H](CO)[C@@H](O)[C@H](O)[C@H]2O)cc1`: the Activity in test [1] was found to be 39%; in test [2] it was 32%.

In the case of `CC(C)C[C@@](O)(CC(=O)O)C(=O)OCc1ccc(O[C@@H]2O[C@H](CO)[C@@H](O)[C@H](O)[C@H]2O)cc1`, the Activity in test [2] amounted to 28%.

For the compound `CC(C)C[C@@](O)(CC(=O)OCc1ccc(O[C@@H]2O[C@H](CO)[C@@H](O)[C@H](O)[C@H]2O)cc1)C(=O)OCc1ccc(O[C@@H]2O[C@H](CO)[C@@H](O)[C@H](O)[C@H]2OCc2ccc(O)cc2)cc1`, the Activity is given as 49% in test [1] and 19% in test [2].
